Compound activity as filed in PubChem.
CRFR2-BP antag – antagonists of CRF-BP/CRF-R2 complex, primary screen, cell-based, HEK293, calcium dye fluorescence, uHTS. CRF-induced calcium fluorescence. inhibition, % at 11.8 µM. actives 0.59% (n = 350,000);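 active = inhibition of the ligand-induced calcium signal above about 50% at the single tested concentration, limit read from the data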
GPR7 antag – GPR7 receptor antagonists, primary screen, cell-based, fluorescence, single concentration | Neuropeptides B/W receptor type 1 (Homo sapiens), P48145 | GPR7-expressing cells, fluorescence antagonist assay | inhibition, % at 4.4 µM | actives 1.1% (n = 290,000) | AID 1861, 2009; in the data active = inhibition above about 16%, passing the limit was not always enough;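 also: cells stimulated with the agonist NPW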
TRPML3 ag – human TRPML3 channel agonists, primary screen, cell-based, HEK293 TRPML3-YFP, Fluo-8 calcium fluorescence, 3 µM. 100% = the carbachol control signal. activation, % at 3 µM. actives 0.29% (n = 220,000). AID 1448, 2008;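 active = activation above its plate's cutoff, the mean activation of the plate's test wells plus 3 SD, cut at about 12% in these data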
Target sequence (Q8TDD5 whole entry, looked up): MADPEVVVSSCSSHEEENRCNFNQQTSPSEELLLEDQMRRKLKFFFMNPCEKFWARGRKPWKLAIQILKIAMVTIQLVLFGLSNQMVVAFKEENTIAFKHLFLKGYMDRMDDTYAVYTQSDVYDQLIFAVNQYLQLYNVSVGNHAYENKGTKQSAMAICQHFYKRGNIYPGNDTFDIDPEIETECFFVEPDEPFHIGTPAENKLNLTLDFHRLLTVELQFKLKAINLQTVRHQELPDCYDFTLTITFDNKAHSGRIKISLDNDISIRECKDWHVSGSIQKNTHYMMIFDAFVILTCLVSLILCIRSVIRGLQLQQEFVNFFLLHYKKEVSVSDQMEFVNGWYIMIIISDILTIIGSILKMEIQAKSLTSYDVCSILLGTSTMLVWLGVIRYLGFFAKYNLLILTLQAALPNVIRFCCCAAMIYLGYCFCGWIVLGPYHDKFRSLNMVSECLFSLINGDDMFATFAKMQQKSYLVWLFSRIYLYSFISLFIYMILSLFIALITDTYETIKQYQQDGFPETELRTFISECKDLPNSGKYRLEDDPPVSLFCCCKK
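system = HEK293 cells stably carrying human TRPML3-YFP | doses = one concentration, 3 µM nominal, 0.3% DMSO | timing = dye loading 1 h 37 °C then 30 min ambient, 125 s read | detection = Fluo-8 calcium dye fluorescence, ex 470-495, em 515-575 nm | benchmarks = high control carbachol 87 µM, low control DMSO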
TRPN1 ag – zebrafish TRPN1 channel agonists, primary screen, cell-based, HEK293, calcium fluorescence; activation, % at 3 µM; HEK293 zebrafish TRPN1-YFP, Fluo-8 calcium fluorescence; 100% = response to 87 µM carbachol; actives 0.18% (n = 220,000); transient receptor potential cation channel N1 (TRPN1/NompC), Danio rerio;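 active = activation above its plate's cutoff, the mean activation of test wells on that plate plus 3 SD, cut at about 19% in these data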
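Assay system: Zebrafish TRPN1-YFP in HEK293 cells | Incubation: Dye loading 1 h at 37 °C, then 30 min room temperature | Measured by: Kinetic Fluo-8 fluorescence, ex 470-495, em 515-575 nm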
CRFBP-R2 agonist – agonists of CRF-BP/CRF-R2 complex, primary screen, cell-based, HEK293, calcium dye fluorescence, uHTS | CRF-binding protein / CRF receptor 2 complex (human) | calcium dye fluorescence (FLIPR); percent of saturating CRF peptide response | activation, % at 13.2 µM | actives 0.46% (n = 350,000) | AID 588473, 2011;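 active = activation of at least 50%, plus an integration ratio under a set limit after plate pattern correction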
GPR7 antag cf – GPR7 receptor antagonists, confirmation, cell-based, fluorescence, single concentration; shares compounds with GPR7 antag; GPR7-expressing cells, calcium fluorescence antagonist mode; inhibition, % at 4.4 µM; actives 52% (n = 2,400); in the data active = inhibition above about 24%;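 also: stimulated with the GPR7 agonist NPW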
MCHR1 antagonist – MCHR1 antagonists in cells, counter-screen for GPR7 antagonist project, cell-based, fluorescence, human | shares compounds with GPR7 antag | MCHR1-expressing cells, fluorescence antagonist assay | inhibition, % at 4.4 µM | actives 62% (n = 2,400); in the data active = inhibition above about 22%
Hits are given with their value; n = inactive; x = not tested or not shown; + = active, no number. Hits are enriched below; roughly 2% of the tested compounds scored in any of these assays.

SMILES	CRFR2-BP antag	GPR7 antag	TRPML3 ag	TRPN1 ag	CRFBP-R2 agonist	GPR7 antag cf	MCHR1 antagonist
O=C(Nc1ccc(S(=O)(=O)N2CCOCC2)cc1)c1ccc(CN2CCc3ccccc3C2)cc1	n	n	n	n	n	x	x
CCN(CC)CC(O)Cn1c(C)c(-c2ccccc2)c2cc([N+](=O)[O-])ccc21 (configuration not stated)	n	40.8	x	x	n	45.3	47.6
NS(=O)(=O)c1ccc(CCNC(=O)COC(=O)C2CCC2)cc1	n	38.4	x	x	n	n	n
O=C(NCc1ccco1)c1sc2cc(Cl)ccc2c1Cl	n	36	n	n	n	n	31
CCN(CC)CC(=O)Nc1cc(N(C)C)nc2ccccc12	n	n	n	n	n	x	x
S=C(Nc1ccc(CN2CCCCC2)cc1)Nc1cccc(Cl)c1Cl	n	n	x	x	n	x	x
CCN(CC)C1=CC2=CC(=C(C#N)C#N)CCC2CC1 (configuration not stated)	n	58	298	332	n	91	105
CCOC(=O)Nc1cc(=O)c2ccccc2o1	n	21.3	n	n	n	n	n
CN1CCN(C2=Cc3ccccc3Sc3cc(F)c(Cl)cc32)CC1	n	27	n	n	n	38	58
Brc1cccc(OCCn2ccnc2)c1	n	24	n	n	n	n	n
O=C(COc1ccc([N+](=O)[O-])cc1)NCCC1=CCCCC1	n	29	n	n	n	31	n
CC(C)C1C(C#N)=C(N)SC(N)=C1C#N	n	n	n	n	n	x	x
Cc1nnc(N2C(=O)c3cccc4c([N+](=O)[O-])ccc(c34)C2=O)s1	n	28	x	x	n	33	51
Cc1ccc(-n2nnnc2CNC(=O)C2CC(=O)N(c3ccc(F)cc3)C2)cc1C (configuration not stated)	n	x	x	x	n	x	x
CCN(CC)C(=O)CSc1nc(O)c(Cc2ccccc2)c(=O)n1-c1ccc(C)cc1	n	n	n	n	n	x	x
CNC(=O)CCn1nc(-c2ccc(Cl)cc2)c2ccccc2c1=O	n	24	n	n	n	n	n
COC(=O)c1cc2ccccn2c2c(C(=O)OC)c(C(=O)OC)cc1-2	n	31	n	n	n	n	22
O=C(NCC1CC1(Cl)Cl)Nc1ccc(Cl)c(Cl)c1 (configuration not stated)	n	33	x	x	n	n	58
O=C(Cn1nc(-c2ccc3c(c2)OCCO3)ccc1=O)Nc1ccc(-n2cnnn2)cc1	n	n	n	n	n	x	x
Cc1ccc(-n2c(SCC(=O)N3CCCCC3)nc(O)c(Cc3ccccc3)c2=O)cc1	n	25	x	x	n	n	n
COC(=O)CCn1nc(-c2ccc(Cl)cc2)c2ccccc2c1=O	n	n	n	n	n	x	x
Cc1ccc(S(=O)(=O)N2CCOCC2)cc1NC(=O)CN1CCC(Cc2ccccc2)CC1	n	36.6	n	n	n	25.0	38.1
COCCNC(=O)C(c1ccc(F)cc1)N(Cc1ccccc1)C(=O)CCC(=O)Nc1nccs1 (configuration not stated)	n	n	x	x	n	x	x
CC(=O)c1cc(C#N)c(N(C)Cc2ccccc2)nc1C	n	n	n	n	n	x	x
COc1ccc2[nH]c(=O)c(CN(C(=O)c3ccccn3)C3CCCCC3)cc2c1	n	23.4	n	n	n	n	n
SMILES	CRFR2-BP antag	GPR7 antag	TRPML3 ag	TRPN1 ag	CRFBP-R2 agonist	GPR7 antag cf	MCHR1 antagonist
O=C(COC(=O)[C@@H]1CCCN1S(=O)(=O)c1ccccc1F)NCc1ccc2c(c1)OCO2	n	x	x	x	n	x	x
CC(c1ccon1)N(C)C(=O)CCc1nnc(C2(c3ccc(Cl)cc3)CCC2)o1 (configuration not stated)	n	25.0	n	n	n	n	n
COc1cc(N2CCCC2)c(OC)cc1/C=C1/NC(=S)NC1=O	n	32	17	60	178	41	36
Cc1ccsc1C(=O)NNC(=O)C1CCCCC1C(=O)O (configuration not stated)	n	23	n	n	n	n	n
Cc1ccc(S(=O)(=O)N/N=C/c2ccc(C#N)cc2)cc1	n	n	x	x	n	x	x
O=C(Nc1ccc2ccccc2c1)c1ccccc1O	n	30	x	x	n	39	53
CC(=O)Oc1ccc2c(c1)Oc1cc(OC(C)=O)ccc1C21OC(=O)c2ccccc21	n	105	506	+	368	103	109
Cc1ccc(NCC(=O)N/N=C\c2ccc([N+](=O)[O-])o2)cc1	n	n	n	n	n	x	x
O=[N+]([O-])c1cccc(-c2nc3ccccc3s/c2=N/O)c1	n	n	n	n	n	45.1	40.5
Cc1ccc(NC2=CC(=O)C(=O)c3ccccc32)cc1	n	n	n	n	n	x	x
Cc1ccc(NCc2nnc(SCC(=O)OC3CCCCC3)o2)c(C)c1	n	28	n	n	n	n	23
Cc1cccn2c(CNC3CCCc4ccccc43)c(C(=O)N3CCCCC3)nc12 (configuration not stated)	n	34.1	n	n	n	n	n
C[C@@H]1CN([C@@H](C)CO)C(=O)c2cc(N(C)C)ccc2O[C@@H](C)CCCCO[C@@H]1CN(C)S(=O)(=O)c1cccs1	n	x	x	x	n	x	x
O=P(Cc1cc(Br)cc(Br)c1OCCO)(c1ccccc1)c1ccccc1	n	33	n	n	n	39	n
C[C@@H](C(=O)NCCc1ccccc1F)N1C(=O)N2CCc3c([nH]c4ccccc34)[C@@]2(C)C1=O	n	25	x	x	n	n	34
COc1ccccc1-c1ccc(SCc2cccc(C)c2)nn1	n	63.8	n	n	n	41.5	74.2
Cc1ccccc1C(=O)Nc1ccc2c(c1)CCCN2C(=O)c1cccs1	n	25.3	x	x	n	n	34.8
CCN(CC(=O)NCc1cccs1)C(=O)/C=C/c1ccc(Cl)c(Cl)c1	n	x	x	x	n	x	x
CCC(CC)c1nnc(NC(=O)Cc2c[nH]c3ccccc23)s1	n	x	x	x	n	x	x
O=C(Nc1ncccc1O)c1ccc(Oc2ccccc2)cc1	n	35.2	x	x	n	n	n
COc1ccc(Cl)cc1C(=O)Nc1nc(C)cc(C)n1	n	n	x	x	n	x	x
COC(=O)C1=CN(CCCN2CCCC2=O)C=C(C(=O)OC)C1c1cccs1	n	n	n	n	n	x	x
